Data reported in ChEMBL document CHEMBL1126079, “Synthesis, configuration, and calcium modulatory properties of enantiomerically pure 5-oxo-1,4,5,6,7,8-hexahydroquinoline-3-carboxylates” (J Med Chem, 1992).

Experiments:
[1] = species: Cavia porcellus; assay: Maximum inhibition of KCl-stimulated contraction of aortic strips of guinea pig; type: functional, Aorta
How it was run: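 Aortic strips were held in carbogen-perfused Tyrode solution at 37 °C under 2 g preload, and isometric contractions were recorded after amplification. Contractions were induced with KCl at 67 mmol/L bath concentration to test for antagonism. Between substances the preparation was washed back to its initial state before KCl was given again.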

[2] = species: Cavia porcellus; assay: Intrinsic activity is the inhibition of contraction of guinea pig ileum value in comparison with nifedipine.; type: functional
How it was run: (§1)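 Each test substance was given as a single dose to the ileum preparation. BaCl2 contraction was elicited after a 10-min exposure. Between substances the tissue was washed until the initial state returned, then BaCl2 contraction was induced again.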

[3] = species: Cavia porcellus; assay: Effect on BaCl2-stimulated contraction of ileum of guinea pig; type: functional; how it was run: as §1
[4] = species: Cavia porcellus; assay: (§2) Maximum inhibition of BaCl2-stimulated contraction of ileum of guinea pig; type: functional; how it was run: as §1
[5] = species: Cavia porcellus; assay: Intrinsic activity is the inhibition of contraction of guinea pig aorta strips value in comparison with nifedipine.; type: functional
How it was run: (§3)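 Tissue sat in carbogen-perfused Tyrode solution at 37 °C under a 2 g preload, with isometric recording. KCl (67 mmol/L bath concentration) was added after each substance to test for antagonism, with washing back to the initial state between substances. EC50 and intrinsic activity were derived as in the paper's earlier section 1c.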

[6] = species: Cavia porcellus; assay: Effect on KCl-stimulated contraction of aortic strips of guinea pig; type: functional, Aorta; how it was run: as §3
[7] = species: Cavia porcellus; assay: as §2; type: functional; remark: listed apart in the source
How it was run: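 Guinea-pig ileum, single-dose technique: each test substance was added and left for 10 min before BaCl2 contractions were induced. Between substances the preparation was washed until the initial state returned, then BaCl2 contraction was induced again.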

[8] = species: Cavia porcellus; assay: Intrinsic activity value in comparison with nifedipine.; type: functional

SMILES | Max effect [1] [%] | IA [2] | EC50 [3] | Max effect [4] [%] | IA [5] | EC50 [6] [M l-1] | Inhibition [1] [%] | Inhibition [7] [%] | IA [8]
COC(=O)C1=C(C)NC2=C(C(=O)CCC2)[C@@H]1c1ccc2c(c1)OCO2 (stereo in doubt; 9b) | 84 | 0.94 | 22 µM | 89 | 1.2 | – | – | – | –
CO/C(O)=C1\C(C)=NC2=C(C(=O)CCC2)C1c1ccc2c(c1)OCO2 (racemic) | 73 | 0.8 | 5e-05 M l-1 | 76 | 1 | 2e-06 | – | – | –
CO[C@H](COC(=O)C1=C(C)NC2=C(C(=O)CCC2)[C@@H]1c1ccc2c(c1)OCO2)c1ccccc1 | 70 | – | – | – | 1 | 7.1e-06 | – | – | –
CO[C@@H](COC(=O)C1=C(C)NC2=C(C(=O)CCC2)[C@H]1c1ccc2c(c1)OCO2)c1ccccc1 | 42 | – | – | – | 0.6 | 4e-05 | – | – | –
COC(=O)C1=C(C)NC(C)=C(C(=O)OC)C1c1ccccc1[N+](=O)[O-] [NIFEDIPINE] | – | – | 2e-08 M l-1 | – | – | 8.9e-09 | 70 | 95 | 1
COC(=O)C1=C(C)NC2=C(C(=O)CCC2)[C@@H]1c1ccc2c(c1)OCO2 (stereo in doubt; 9a) | 38 | 0.44 | 25 µM | 42 | 0.54 | – | – | – | –
